Reference: PubChem BioAssay
Calls of active or inactive are those of the source.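 Rule for the calls, unless noted: active = GFP response above 150% of the DMSO level; inconclusive = fewer than 70 events counted for a yeast strain; inactive = the rest.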

Assays:
[1] = hit retest on RPL19A-GFP reporter strain – cell-based, S. cerevisiae, flow cytometry, cherry picks, mother/daughter gates, confirmation (AID 2270;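 active = GFP response below 50% of the DMSO control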); details: 3 h, at 10 µM, stronger effect = lower value, 100 = same GFP as DMSO wells
[2] = yeast TOR pathway reporter LAP4-GFP change – cell-based, cherry picks, flow cytometry, mother/daughter gates, confirmation (AID 2271;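 active = GFP response above 150% of the DMSO control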;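 note: ratio of sample to DMSO plate mean so 100% equals DMSO level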); details: S. cerevisiae LAP4-GFP strain, 3 h, at 10 µM, stronger effect = higher value, 100 means same as DMSO control
Outline: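 Test system: GFP-fusion yeast strain / Amount: 0.2 OD600 cells / Buffer or medium: SC medium / Dosing: 10 µM single dose / Incubation: compound exposure 3 h at 30 °C, end-over-end rotation / Detection: HT flow cytometry, GFP fluorescence channel / Evaluation: median GFP fluorescence as percent of plate-mean DMSO wells / Control set: DMSO-only negative wells, rapamycin 400 ng/mL positive wells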

[3] = TOR pathway reporter MEP2-GFP, retest of hits – S. cerevisiae, flow cytometry GFP, cherry picks, confirmation (AID 2272;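 active = GFP response above 150% of the DMSO control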;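 note: ratio of well signal to plate DMSO mean so 100% equals DMSO level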); details: S. cerevisiae MEP2-GFP strain, 3 h, at 10 µM, stronger effect = higher value
[4] = yeast AGP1-GFP fluorescence change, single-dose – cell-based, flow cytometry, S. cerevisiae, cherry picks, confirmation (AID 2273);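 note: median GFP channel fluorescence over the whole cell population gate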; details: S. cerevisiae AGP1-GFP strain, 3 h, at 10 µM
[5] = TOR pathway CIT2 reporter hit retest – S. cerevisiae, GFP fusion, cherry picks, mother/daughter gates, confirmation (AID 2274); details: S. cerevisiae CIT2-GFP strain, flow cytometry, 3 h, at 10 µM, stronger effect = higher value
[6] = measured here: daughter cell gate
[7] = measured here: mother cell gate
[8] = measured here: daughter cell gate response
[9] = measured here: mother cell gate response

Row | Structure (SMILES) | GFP response vs DMSO [1] | GFP response vs DMSO [1, 6] [%] | GFP response vs DMSO [1, 7] [%] | GFP response relative to DMSO [2] | GFP response relative to DMSO [2, 8] [%] | GFP response relative to DMSO [2, 9] [%] | GFP response vs DMSO [3] | GFP response, % of DMSO [4] | GFP response, % of DMSO [5] | GFP response, % of DMSO [5, 6] [%] | GFP response, % of DMSO [5, 7] [%]
1 | Cc1[nH][nH]c(=O)c1C(c1ccc(N(C)C)c(Br)c1)c1c(C)[nH][nH]c1=O | 99.3% (inactive) | 98 | 99.2 | 116% (inactive) | 115 | 114 | 104% (inactive) | 105% (inactive) | 96.4% (inactive) | 96.4 | 94.5
2 | CCn1c(=O)c(C(=O)NC(C)C)c(O)c2ccccc21 | 101% (inactive) | 98.7 | 101 | 101% (inactive) | 100 | 101 | 100% (inactive) | 97.8% (inactive) | 103% (inactive) | 99.7 | 103
3 | Cc1ccc(S(=O)(=O)Cc2cc(F)c([N+](=O)[O-])cc2[N+](=O)[O-])cc1 | 74.2% (inactive) | 88.4 | 62.6 | 251% (active) | 146 | 223 | 127% (inactive) | 105% (inactive) | 89.7% (inactive) | 84.1 | 72.8
4 | COc1cccc2c1Oc1ncccc1N(C(=O)CCC(=O)NCc1ccccc1)C2 | 99.2% (inactive) | 98.1 | 101 | 97% (inactive) | 95.9 | 97.3 | 103% (inactive) | 102% (inactive) | 98.8% (inactive) | 99.2 | 98.1
5 | COCCn1c(=N)c(C(=O)NCc2ccco2)cc2c(=O)n3ccccc3nc21 | 100% (inactive) | 95.3 | 93.5 | 96.5% (inactive) | 96 | 86.3 | 95.2% (inactive) | 102% (inactive) | 100% (inactive) | 97.6 | 97.1
6 | CCOc1ccccc1NC1=C(Cl)C(=O)N(Cc2ccccc2)C1=O | 103% (inactive) | 102 | 104 | 96.2% (inactive) | 97.2 | 97.2 | 104% (inactive) | 98.5% (inactive) | 99.1% (inactive) | 99.7 | 98.7
7 | c1ccc2oc(SCc3nc4ccccc4s3)nc2c1 | 99% (inactive) | 98.9 | 98.9 | 106% (inactive) | 104 | 106 | 98.3% (inactive) | 95% (inactive) | 99.7% (inactive) | 99.1 | 99.7
8 | Cc1ccc(C(=O)OCC(=O)Nc2ccccc2Sc2ccccc2)cc1C | 99% (inactive) | 97.8 | 99.7 | 96.1% (inactive) | 99.7 | 97.2 | 96.6% (inactive) | 99.3% (inactive) | 103% (inactive) | 103 | 105
9 | O=C(Nc1nccs1)C1CCCN1S(=O)(=O)c1ccc(F)cc1 (stereo not drawn) | 98.8% (inactive) | 99.8 | 100 | 96.2% (inactive) | 100 | 95.2 | 100% (inactive) | 100% (inactive) | 110% (inactive) | 103 | 114
10 | CCOc1ccccc1NC(=O)c1nc(S(=O)(=O)Cc2ccccc2)ncc1Cl | 97.8% (inactive) | 99.8 | 97.1 | 94.1% (inactive) | 96 | 95.4 | 103% (inactive) | 106% (inactive) | 98.6% (inactive) | 101 | 97.1
11 | CCOC(=O)/C(=N\NC(=O)c1ccccc1)c1ccccc1 | 97.2% (inactive) | 95.7 | 98.1 | 107% (inactive) | 105 | 106 | 104% (inactive) | 96.5% (inactive) | 101% (inactive) | 100 | 99.1
12 | COc1ccc(N2CCN(C(=O)c3ccc(Br)cc3)CC2)c([N+](=O)[O-])c1 | 114% (inactive) | 80.2 | 102 | 208% (active) | 131 | 192 | 132% (inactive) | 153% (active) | 105% (inactive) | 82.5 | 90.8
13 | Cc1ccc(-c2ccc(/C=N/NC(N)=S)o2)cc1 | 98.6% (inactive) | 95 | 98.7 | 112% (inactive) | 113 | 115 | 102% (inactive) | 91.9% (inactive) | 97.8% (inactive) | 94.8 | 96.6
